Reference: ChEMBL document CHEMBL1629488, “Synthesis and biological evaluation of 2-(3',4',5'-trimethoxybenzoyl)-3-aryl/arylaminobenzo[b]thiophene derivatives as a novel class of antiproliferative agents” (Eur J Med Chem, 2010)
Calls of active or inactive are those of the source. The calls are words filed in the database; no cut-off is given here.

Assays:
HeLa [1] = experiment: Antiproliferative activity against human HeLa cells assessed as cell viability after 72 hrs by MTT assay; type: functional, cell-based
Outline: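 A549 and HeLa cells grown in DMEM with 10% FBS and penicillin/streptomycin. Plated at 8 × 10^3 cells/well and held 18 h at 37 °C in 5% CO2. Medium replaced with compound in complete medium at varied concentrations for 72 h at 37 °C, then MTT read.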

HeLa [2] = experiment: Cell cycle arrest in human HeLa cells assessed as accumulation at G2/M phase at 0.625 uM after 24 hrs using propidium iodide staining by flow cytometry relative to control; type: functional
Outline: (§1)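 Exponentially growing cells (5 × 10^5) exposed to graded compound levels, 0.312 to 5 μM, for 24 or 48 h; collected, fixed in ice-cold 70% ethanol, treated with lysis buffer containing RNase A and 0.1% Triton X-100, stained with propidium iodide; DNA content read by flow cytometry. Mean ± SEM of two independent experiments.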

HeLa [3] = experiment: Induction of apoptosis in human HeLa cells assessed as viable cells at 5 uM after 24 hrs using FITC-conjugated annexin V and propidium iodide staining by flow cytometry assay (RVb = 94.7 %); type: functional; conditions: read-out: Activity
HeLa [4] = experiment: Induction of apoptosis in human HeLa cells assessed as caspase-3-mediated cleavage of PARP at 0.625 to 2.5 uM; type: functional, cell-based; conditions: TDE = time-dependent effect
Outline: (§2)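 Treated cells washed twice in ice-cold PBS, lysed 30 min on ice, lysate cleared at 15000×g, 4 °C, 10 min; protein by BCA. 20 μg per lane on SDS-PAGE (7.5–15%), PVDF transfer, overnight block at 4 °C; primary antibodies 2 h at room temperature, peroxidase secondaries 60 min, ECL detection; β-actin loading control.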

HeLa [5] = experiment: Induction of apoptosis in human HeLa cells assessed as late apoptotic cells at 5 uM after 24 hrs using FITC-conjugated annexin V and propidium iodide staining by flow cytometry assay (RVb = 1.9 %); type: functional
HeLa [6] = experiment: Induction of apoptosis in human HeLa cells assessed as late apoptotic cells at 2.5 uM after 24 hrs using FITC-conjugated annexin V and propidium iodide staining by flow cytometry assay (RVb = 1.9 %); type: functional
HeLa [7] = experiment: Induction of apoptosis in human HeLa cells assessed as necrotic cells at 5 uM after 24 hrs using FITC-conjugated annexin V and propidium iodide staining by flow cytometry assay (RVb = 1.9 %); type: functional
HeLa [8] = experiment: Induction of apoptosis in human HeLa cells assessed as necrotic cells at 2.5 uM after 24 hrs using FITC-conjugated annexin V and propidium iodide staining by flow cytometry assay (RVb = 1.9 %); type: functional
Jurkat = experiment: Cell cycle arrest in human Jurkat cells assessed as accumulation at S phase at 1.25 uM after 24 hrs using propidium iodide staining by flow cytometry relative to control; type: functional; outline: as §1
HeLa [9] = experiment: Cell cycle arrest in human HeLa cells assessed as reduction of cells at G1 phase at 1.25 uM after 24 hrs using propidium iodide staining by flow cytometry; type: functional, cell-based; outline: as §1
HeLa [10] = experiment: Upregulation of p53 protein expression in human HeLa cells at up to 2.5 uM after 24 to 48 hrs by Western blot analysis; type: functional, cell-based; outline: as §2
HeLa [11] = experiment: Induction of apoptosis in human HeLa cells assessed as increase of Bcl-2 protein expression up to 2.5 uM after 24 to 48 hrs by Western blot analysis; type: functional, cell-based; outline: as §2
[12] = Inhibition of tubulin polymerization after 20 mins by turbidimetry

- IC50 (HeLa [1]): 0.7 µM
- IC50 [12]: 7.2 µM
Structure (SMILES): CCOc1ccc(Nc2c(C(=O)c3cc(OC)c(OC)c(OC)c3)sc3ccccc23)cc1
- Activity (HeLa [2]): 52%
- viability at 5 µM (HeLa [3]): 49.9%
- Activity (HeLa [4]): tde
- Activity (HeLa [5]): 25.4%
- Activity (HeLa [6]): 24.9%
- Activity (HeLa [7]): 17.4%
- Activity (HeLa [8]): 19.3%
- Activity (Jurkat): 18%
- Activity (HeLa [9]): Active
- Activity (HeLa [10]): inactive
- Activity (HeLa [11]): Active
